High-throughput results: PubChem, Broad Institute
In the library only some 3.6% were active in any assay of this set; here they are far more common.
MITF act: increases MITF-driven TRPM1 promoter luciferase signal | 300,000 tested, 0.75% active | activation, % at 12.5 µM | SK-MEL-5 TRPM1-promoter luciferase, 24 h; % of positive control, neutral wells = 0;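 active means mean activation of at least 80% with every replicate also reaching 80%; inconclusive means mean reaches 80% but some replicate falls short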
HSF-1 act: increases HSF-1 driven luciferase reporter signal; activation, % at 9 µM; AID 504408; NIH3T3-HGL HSF-1 luciferase reporter, MG132, 8 h; 100% = twice DMSO control signal; 300,000 tested, 1.7% active;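 active means mean replicate activation of at least 50% with a set share of replicates each reaching 50%; inconclusive means only one of those two conditions met; inactive means mean below 50% and too few replicates reaching it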
SR-BI uptake up: enhances SR-BI lipid uptake from DiI-HDL; CHO ldlA[mSR-BI] cells, DiI-HDL uptake fluorescence, 3 h; 100 = double the neutral-control signal; 320,000 tested, 0.096% active; activation, % at 12.5 µM;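 active means mean replicate activation of at least 60% and every replicate at or above 60%; inconclusive means mean or all-replicate condition met, but not both; inactive means mean below 60% and not all replicates reaching 60%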
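material = CHO ldlA[mSR-BI] cells | medium = Ham's F12 with 0.5% BSA, HEPES 25 mM, pH 7.4 | reagent = fluorescent DiI-HDL, 10 µg/mL final | compound dosing = single-point compound dose | incubation = 3 h, 37 °C | measured by = bottom-read fluorescence, 550/595 nm | measure = HDL uptake via cellular fluorescence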
SR-BI DiI inh: blocks mouse SR-BI lipid uptake from DiI-HDL. ldlA[mSR-BI] CHO cells, DiI-HDL uptake fluorescence, 3 h. inhibition, % at 12.5 µM. 320,000 tested, 0.96% active. AID 488896;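 active means mean replicate inhibition of at least 70% and a set share of replicates each scoring 70 or more; inconclusive means meets just one of the two criteria; inactive means fails both criteria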
Target sequence (Q61009 whole entry, looked up): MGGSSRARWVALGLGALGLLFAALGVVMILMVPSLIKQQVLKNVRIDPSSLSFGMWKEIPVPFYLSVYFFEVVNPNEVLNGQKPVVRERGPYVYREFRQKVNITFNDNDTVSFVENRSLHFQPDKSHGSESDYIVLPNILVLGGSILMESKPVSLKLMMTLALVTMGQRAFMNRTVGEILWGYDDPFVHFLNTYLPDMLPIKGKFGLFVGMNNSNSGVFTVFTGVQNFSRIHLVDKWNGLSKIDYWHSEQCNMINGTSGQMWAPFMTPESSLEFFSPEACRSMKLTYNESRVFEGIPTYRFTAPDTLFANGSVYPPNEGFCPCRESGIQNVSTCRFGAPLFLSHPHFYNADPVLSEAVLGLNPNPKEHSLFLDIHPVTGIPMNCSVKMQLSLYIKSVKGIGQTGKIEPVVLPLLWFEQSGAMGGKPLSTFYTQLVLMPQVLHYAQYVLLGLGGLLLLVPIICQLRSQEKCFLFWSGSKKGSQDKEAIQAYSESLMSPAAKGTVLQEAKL
Wnt bcat act: activators of Wnt/beta-catenin signaling; AID 743398; 300,000 tested, 1.2% active; Wnt/beta-catenin reporter cell assay, activator, plate reader; activation, % at 9.35 µM; in the data active means activation above about 30%, passing the limit was not always enough; inconclusive means no clear call, values can overlap the other calls
Of the large screens only hits and unclear results are named; the others gave an inactive call.

O=S1(=O)N[C@@H](Cc2ccccc2)COc2cc(NC3CC3)ccc21	none (no result: MITF act, HSF-1 act, SR-BI uptake up, SR-BI DiI inh)
CCOC(=O)c1c(NC(=O)c2cccc(N3C(=O)CCC3=O)c2)sc(C)c1C	none (no result: MITF act, Wnt bcat act)
CCC(=O)Nc1cccc(C(=O)OCC(=O)c2ccccc2Cl)c1	HSF-1 act 65 (no result: Wnt bcat act)
COc1ccc(CNC(=O)c2cc(S(=O)(=O)N3CCCCC3)ccc2N2CCOCC2)cc1OC	none (no result: MITF act, HSF-1 act)
OC[C@H]1O[C@H](c2nc(-c3nc(-c4cccs4)no3)cs2)C[C@@H]1O	none (no result: MITF act, HSF-1 act, SR-BI uptake up, SR-BI DiI inh)
C/C(CC(=O)Nc1cccc(Cl)c1Cl)=N\NC(=O)c1ccccc1N	HSF-1 act 55, Wnt bcat act inconclusive
CC1CCN(C(=O)c2ncn3c2C(=O)NC[C@@H]3C)CC1	none (no result: MITF act, HSF-1 act, SR-BI uptake up, SR-BI DiI inh)
O=C(NCC1CCCO1)c1ccc2c3n(nc2c1)-c1ccccc1CO3 (configuration not stated)	MITF act inconclusive, Wnt bcat act inconclusive
O=C(/C=C/[C@H]1O[C@@H](n2ccc(=O)[nH]c2=O)[C@H](O)[C@@H]1O)NCc1cccc2ccccc12	none (no result: MITF act, HSF-1 act, SR-BI uptake up, SR-BI DiI inh)
C/C(CC(=O)Nc1ccccn1)=N\NC(=O)c1ccccc1	none (no result: MITF act, SR-BI uptake up, SR-BI DiI inh, Wnt bcat act)
Cc1noc(C)c1C(=O)Nc1nc(-c2cccs2)cs1	Wnt bcat act 30.2 (no result: HSF-1 act)
COc1ccc(/C=N/NC(=O)c2cccc([N+](=O)[O-])c2)cc1O	none
CCCCCn1c(CN2CCN(CCO)CC2)nc2c1c(=O)n(C)c(=O)n2C	none
Cc1ccc(C(=O)/C=C\Nc2ccc(C)c(C)c2)cc1	HSF-1 act 55.7 (no result: Wnt bcat act)
Cn1cc(CCOCc2ccccc2)c2ccccc21	none (no result: MITF act, HSF-1 act, SR-BI uptake up, SR-BI DiI inh)
CC1CN(C(=O)CS(=O)(=O)Cc2ccccc2)CC(C)O1 (configuration not stated)	HSF-1 act 60
CN(C)c1nc(NC(C)(C)C)nc(SCC(=O)Nc2ccccc2)n1	HSF-1 act 66.4
CN1CCN(c2ccc(NC(=O)CSc3ccccc3)cc2F)CC1	Wnt bcat act 38.2 (no result: MITF act)
O=C(c1cc([N+](=O)[O-])ccc1N1CCCCC1)N1CCc2ccccc21	SR-BI DiI inh 75.6
Cc1ccc(Cn2c(SCC(=O)NCC3CCCO3)nc3ccsc3c2=O)cc1 (configuration not stated)	SR-BI uptake up 60
COC(=O)[C@H](CC(C)C)NC(=O)NCCC1=CCCCC1	none
CC(C)c1[nH]nc2c1C(c1cccc(C(F)(F)F)c1)N(c1ccccc1)C2=O (configuration not stated)	none (no result: MITF act, HSF-1 act, SR-BI uptake up, SR-BI DiI inh)
COc1ccccc1-n1nc(C)cc1N	none (no result: SR-BI uptake up, SR-BI DiI inh)
O=C(Nc1ccc2c(c1)OCCO2)C1c2ccccc2OCC(=O)N1Cc1ccccc1 (configuration not stated)	none (no result: MITF act, HSF-1 act, SR-BI uptake up, SR-BI DiI inh)
CCC(=O)NCCc1nc2cc(NC(=O)c3ccc(OC)cc3)ccc2n1C	none (no result: Wnt bcat act)
COc1ccc(CCC(=O)Nc2cc([N+](=O)[O-])ccc2OC)cc1	SR-BI DiI inh 74
C=CCn1cnc2c(nnn2-c2ccc(OC)c(OC)c2)c1=O	none
F[B-](F)(F)c1cncnc1	none (no result: MITF act, HSF-1 act, SR-BI uptake up, SR-BI DiI inh)
CN(C)C(CNC(=O)c1cc2ccccc2oc1=O)c1ccccc1 (configuration not stated)	MITF act 99 (no result: SR-BI uptake up, SR-BI DiI inh)
CC1=Nc2ccccc2/C1=C\c1nc(-c2ccccc2)oc1O	none (no result: SR-BI uptake up, Wnt bcat act)
CCOC(=O)C1=C(COC(=O)/C=C/c2cc(OC)c(OC)c(OC)c2)NC(=O)NC1C (configuration not stated)	SR-BI DiI inh 81
CCC1CCc2c(sc(NC(=O)c3cccnc3)c2C(N)=O)C1 (configuration not stated)	SR-BI DiI inh 77
COc1ccc(CNC(=O)CCCn2nc(C)c([N+](=O)[O-])c2C)cc1OC	Wnt bcat act 38
Cc1ccccc1S(=O)(=O)/N=C(/Nc1nc2ccccc2s1)c1ccccc1	MITF act 98, Wnt bcat act 53 (no result: HSF-1 act)
Cc1ccc2nc(-c3ccc(NS(=O)(=O)c4ccc(F)c(F)c4)cc3)sc2c1	Wnt bcat act 38
Nc1c(-c2ccc(Cl)cc2)cnc2c(-c3ccc(F)cc3)cnn12	MITF act 111.2, Wnt bcat act 45.6
O=C(Cn1cc(COc2ccc(C(=O)c3ccccc3)cc2)nn1)c1ccc(O)cc1	none (no result: HSF-1 act)
N#C/C(=N\Nc1ccc(Cl)c(Cl)c1)C(=O)C1CC1	Wnt bcat act 39 (no result: MITF act)
O=C(NC(=S)Nc1ncccn1)c1ccc(Cl)cc1Cl	HSF-1 act 64
C[C@@H]1CCCCO[C@H](CN(C)Cc2ccncc2)[C@@H](C)CN([C@H](C)CO)C(=O)c2cc(N(C)C)ccc2O1	none (no result: MITF act, HSF-1 act, SR-BI uptake up, SR-BI DiI inh)
CCOC(=O)C1(Cc2ccccc2)CCCN(C(=O)COc2ccccc2OC)C1 (configuration not stated)	Wnt bcat act 39.3 (no result: MITF act, HSF-1 act, SR-BI uptake up, SR-BI DiI inh)
CCOc1cc(CNC(C)C)c(Cl)cc1OCC(=O)NCCc1ccccc1	SR-BI DiI inh 78
O=C(c1nnsc1S(=O)(=O)c1ccc(Cl)cc1)N1CCOCC1	none
CCCCOC(=O)Nc1ccc(N2CCOCC2)cc1	none (no result: SR-BI uptake up, SR-BI DiI inh, Wnt bcat act)
O=C(Nc1ccccc1)Nc1ccccn1	none (no result: Wnt bcat act)
CCSc1nnc(NC(=O)c2cccnc2)s1	none (no result: Wnt bcat act)
O=C(/C=C/Nc1ccccc1)c1ccccc1	HSF-1 act 87.7 (no result: Wnt bcat act)
CCCCOc1ccc(C(=O)NCC(=O)N(C)CC(=O)Nc2ccc(N3CCOCC3)cc2)cc1	SR-BI DiI inh 82
O=[N+]([O-])c1nn(-c2ccc3c(c2)OCCO3)n(O)c1=NC1CCCC1	Wnt bcat act 33 (no result: MITF act)
CCc1noc(C)c1C(=O)Nc1nc(-c2cccs2)cs1	none
CCOc1ccc(NC(=O)c2cc3ccccc3cc2OC)cc1	HSF-1 act 74.7
O=C(Nc1ccc(Br)cn1)c1ccc(Cl)s1	HSF-1 act inconclusive, Wnt bcat act 35.4
N#CCc1ccc(OC(=O)c2ccncc2)cc1	none
Cc1ccc(C(=O)/C=C/c2ccc(-c3ccccc3[N+](=O)[O-])o2)cc1	none
COc1ccc(N/C(C)=C/C(=S)Nc2ccccc2)cc1	none (no result: Wnt bcat act)
CCOc1ccc(NC(=O)CN(C)C(=O)c2cccc3ccccc23)cc1OCC	SR-BI DiI inh 78 (no result: HSF-1 act)
COC(=O)c1sccc1NC(=O)/C=C\c1ccc(Cl)cc1Cl	none (no result: HSF-1 act, Wnt bcat act)
Fc1ccccc1N1CCN(CC2CCCCC2)CC1	none (no result: MITF act)
Cc1cc(C)nc(S/C=C/C(=O)c2ccccc2F)n1	HSF-1 act 188.8
O=C(NCc1ccccc1)c1cc2ccccc2oc1=O	none
COc1ccc2[nH]c3c(NCCCOC(C)C)ncnc3c2c1	Wnt bcat act 31
Nn1c(SCC(=O)NC2CCCC2)nnc1C(F)(F)F	none (no result: MITF act, HSF-1 act, SR-BI uptake up, SR-BI DiI inh)
O=c1[nH][nH]c2c1[C@H](c1ccc(F)cc1)O[C@H](C1CCCCC1)C2	none (no result: MITF act, HSF-1 act, SR-BI uptake up, SR-BI DiI inh)
COc1ccc(CNC(=O)CN2C(=O)C(C)N(c3ccc(C)cc3)C2=O)cc1 (configuration not stated)	HSF-1 act 54 (no result: Wnt bcat act)
CCOc1ccc(/C=N/NC(=O)Nc2ccccc2)cc1	MITF act 122
CC1(C(=O)NC2CCN(Cc3ccccc3)CC2)CCN1Cc1cc2ccccc2o1 (configuration not stated)	none (no result: MITF act, HSF-1 act, SR-BI uptake up, SR-BI DiI inh)
